# High-throughput results deposited in PubChem BioAssay by several laboratories.
# Hits are enriched below; roughly 2.6% of the tested compounds scored in any of these assays.
# EP2 modulator – EP2 receptor (human) modulation; P43116; induction, % at 25 µM; 0.83% of 260,000 active; AID 940; EP2-expressing cells, cAMP HTRF FRET, PGE2 co-stimulation;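 active = compounds whose cAMP rise, as percent of the full-agonist control response, exceeds 60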;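 note: rat C6 glioma line stably carrying human EP2 under a CMV promoter; the protocol text gives 20 µM as final concentration; 100% = response of wells given 1 µM PGE2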
# Granule exo inh – blocks lytic granule exocytosis | TALL-104 LAMP-1 surface exposure, flow cytometry; cells stimulated with thapsigargin and PMA | inhibition, % at 10 µM | 0.66% of 360,000 active;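 active = inhibition above about 55%, limit read from the data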
# MC4R antagonist – antagonists of human melanocortin 4 receptor (MC4R) | MC4R-expressing cells, MTII-stimulated cAMP, LANCE TR-FRET | inhibition, % at 6.5 µM | 0.48% of 360,000 active | P32245;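 active = inhibition above its plate's cutoff, the mean of tested wells on that plate plus 3 SD, cut at about 29% in these data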;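 note: 0% = Melanotan II alone and 100% = Melanotan II plus saturating MCL0020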
# Target sequence (P32245 whole entry, looked up): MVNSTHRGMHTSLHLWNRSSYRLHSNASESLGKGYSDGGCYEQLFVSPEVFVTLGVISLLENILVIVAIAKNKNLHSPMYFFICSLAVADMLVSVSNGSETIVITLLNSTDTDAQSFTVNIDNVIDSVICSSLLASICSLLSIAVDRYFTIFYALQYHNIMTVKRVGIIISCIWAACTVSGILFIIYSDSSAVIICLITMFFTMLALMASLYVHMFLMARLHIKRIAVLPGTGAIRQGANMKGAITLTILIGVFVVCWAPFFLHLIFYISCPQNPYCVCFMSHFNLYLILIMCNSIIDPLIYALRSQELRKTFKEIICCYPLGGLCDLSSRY
#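 Assay system: U2OS cells stably expressing human melanocortin 4 receptor (MC4R) / Dosing: 6.5 µM / Timing: compound 30 min, challenge 1 h, detection 1 h / Measured by: Eu-cAMP/anti-cAMP TR-FRET, emission 671 nm / Replicates: singlicate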
# T cell modulator – T cell immune modulators affecting CD8 T cell-vesicle binding; 2C CD8+ T cell-vesicle binding, flow cytometry; hits give low values; response (vesicle binding), % at 7 µM; 0.068% of 330,000 active;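 active = response, share of CD8 T cells binding vesicles, and their 90th percentile fluorescence all below set limits, cut at about 80% in these data, passing the limit was not always enough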;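 note: values below 100% mean blocked vesicle binding to the CD8+ T cells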
#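 Also added: QL9-peptide-loaded Drosophila micro-vesicles bearing Ld, ICAM-1 and B7-1; Test system: purified 2C TCR transgenic mouse naive CD8+ T cells; Measured by: cytometric PE anti-B7-1 and Alexa647 anti-CD8 signals after 1% paraformaldehyde fixation; Timing: binding step 1.5 h, 37 °C, antibody labelling 20 min, ice.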
# MC4R ag barr – activates human MC4R beta-arrestin recruitment. P32245. U2OS MC4R beta-arrestin complementation, luminescence; percent of melanotan II response, DMSO zero. activation, % at 8.9 µM. 0.98% of 360,000 active;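 active = activation above a per-plate cutoff, the mean activation of sample wells on that plate plus 3 SD, cut at about 8% in these data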
# EP2 antag – EP2 receptor (human) inhibition; P43116; C6 glioma cells expressing human EP2, cAMP TR-FRET; cells stimulated with saturating PGE2; inhibition, % at 25 µM; 0.52% of 260,000 active;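 active = percent inhibition above 40 after rounding to a whole number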;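 note: rat C6 glioma host cells with rolipram phosphodiesterase inhibitor present; the protocol text gives 20 µM as final concentration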
# Active calls of the source: *; i = inactive; · = no result given.
SMILES,EP2 modulator,Granule exo inh,MC4R antagonist,T cell modulator,MC4R ag barr,EP2 antag
O=C(Nc1nc2ccccc2n1CCN1CCOCC1)c1ccc(Cn2cc([N+](=O)[O-])cn2)o1,·,-14,17,101,-1,·
O=C1OC(N2CCN(c3ccccn3)CC2)c2ccccc21 (configuration not stated),14,1,10,243,0,8
COc1ccc(-c2oc3ccc(-c4ccc(OC)nc4)cc3c2-c2ccc(OC)cc2)cc1,·,-8,-1,278,0,7
C=C(C)C(O)Cc1c(OC)ccc(C(=O)/C=C/c2ccc(O)cc2)c1O (configuration not stated),·,2,3,252,3,·
CCOC(=O)c1ccc(Nc2nnc(C(C)(C)C)c(=O)[nH]2)cc1,-24,5,-3,67,0,13
NC(=O)C(F)(F)C12OC3C4C5CC(C6C5C3C61)C42 (configuration not stated),3,-1,0,333,-1,106*
CCCCC(=O)Nc1nnc(SCC(=O)Nc2ccc(OC)cc2)s1,·,0,6,323,-1,·
O=C1COc2ccc(N3C(=O)C=CC3=O)cc2N1,-34,·,·,176,·,46*
O=C(O)/C=C/c1cccc(NC(=O)c2ccccc2)c1,93*,4,21,117,-2,7
Cn1cccc1Cc1nnc(SCC(=O)N2CCOCC2)n1CCc1ccccc1,28,1,2,111,0,8
COC(=O)C1=C(C)N(Cc2ccccc2)C(=NCC(C)C)N[C@H]1c1cccc(F)c1,·,-5,2,220,0,·
O=C(O)CC1(CC(=O)NCc2ccc(-c3cccs3)cc2)CCCCC1,6,2,2,49,2,2
COc1cc(NCc2ccccc2)c2ncn(Cc3ccccc3)c2c1,·,-2,-7,332,-1,·
CC(=O)Nc1cc(-c2ccccc2Cl)cn2c(-c3ccc(S(C)(=O)=O)cc3)cnc12,·,0,23,·,3,·
S=c1[nH]nc(-c2cccs2)n1/N=C/c1cn(-c2ccccc2)nc1-c1ccccc1,60,0,19,664,9.4*,7
CCOC(=O)CSc1ccc(C(=O)Nc2ccc(Cl)cc2)cn1,-47,3,18,302,0,41*
Cc1cccc(Oc2cnn(C(C)(C)C)c(=O)c2Cl)c1,8,0,6,286,8.8*,3
O=C(COC(=O)c1cc(S(=O)(=O)N2CCOCC2)ccc1O)NCCc1ccccc1,15,2,9,276,0,5
OC(CN1CCN(C(c2ccccc2)c2ccccc2)CC1)c1ccccc1 (configuration not stated),·,5,21,502,10.0*,·
CC(C)(O)C(=O)NNC(=S)Nc1cccc(C(F)(F)F)c1,37,-8,6,398,-6,9
CC(=O)c1ccc(NC(=O)c2cccc(NC(=O)c3ccccc3)c2)cc1,·,-3,1,629,8.4*,·
N#C/C(=C\c1cccs1)C(=O)c1ccccc1Cl,-58,·,·,420,·,113*
COc1ccc(N(C(=O)CCl)C(C(=O)NCCc2ccccc2)c2cccs2)cc1 (configuration not stated),16,6,28,144,12*,7
COc1ccc(S(=O)(=O)N2CCOCC2)cc1NC(=O)COc1ccc2ccc(=O)oc2c1,·,1,-2,381,0,·
COC(=O)c1cc([N+](=O)[O-])c(-n2cncn2)c([N+](=O)[O-])c1,25,3,8,·,-4,77*
SMILES,EP2 modulator,Granule exo inh,MC4R antagonist,T cell modulator,MC4R ag barr,EP2 antag
O=C1C2C3C=CC(O3)C2C(=O)N1CC(O)c1ccccc1 (configuration not stated),16,63*,-5,119,1,15
COC(=O)CN(n1cnnc1)S(=O)(=O)c1ccccc1Cl,17,-2,21,67*,-1,11
CC(O)(CS(=O)(=O)Cc1ccc(Cl)cc1)C(=O)Nc1cccc(C(F)(F)F)c1 (configuration not stated),-4,-1,11,276,11*,4
CC(C)=CCC/C(C)=C/Cc1c(O)ccc(C(=O)/C=C/c2ccc(O)cc2)c1O,17,9,7,·,8.6*,8
CCOC(=O)c1sc(N2C(=O)C(=O)/C(=C(\O)c3ccc(OC)cc3C)C2c2cccnc2)nc1C (configuration not stated),4,·,·,·,·,54*
O=C1C=C(c2ccccc2Oc2ccccc2)C[C@@H](c2ccc3c(c2)OCO3)C1,·,-1,5,188,-2,·
CCC[C@@H]1C[C@@H](C(=O)NC(C(C)Cl)[C@H]2O[C@H](SC)[C@H](O)[C@@H](O)[C@H]2O)N(C)C1 (some centres not stated),·,0,16,470,1,·
COc1ccc(-c2oc3ccc(N4CCOCC4)cc3c2C#CCO)cc1,·,-2,20,931,1,13
COC(=O)c1cccc(C23CC4(C2)[C@H](CN(Cc2ccc(C(F)(F)F)cc2)[C@@H]4c2ccccc2)C3c2ccc(Cl)nc2)c1 (some centres not stated),25,77*,-5,143,4,18
O=C(Cc1cccs1)Nc1nnc(SCC(=O)NC2CCCCC2)s1,55,-2,-3,435,-1,9
CN1CCN(CN2C(=O)[C@H]3[C@H]4C=C[C@@H]([C@@H]3C2=O)[C@H]2[C@@H]3C(=O)N(CN5CCN(C)CC5)C(=O)[C@@H]3[C@@H]42)CC1,8,·,·,·,·,53*
CCc1cc2c(SCC(=O)O)ncnc2s1,21,-2,0,130,-1,4
CCN(c1ccccc1)S(=O)(=O)c1ccc(C(=O)Nc2nnc(CSC)o2)cc1,27,1,7,379,-3,5
Cc1cccc(NC(=O)/C(C#N)=C/c2cn(CC(=O)NCc3ccco3)c3ccccc23)c1C,-15,0,14,270,8,11
COCCCNc1nc2ccccc2nc1NS(=O)(=O)c1ccccc1,-10,-3,13,771,-1,5
CC(=O)O[C@@H]1CC[C@]2(C)C(=C[C@H]([C@@H]3C=C4C[C@@H](OC(C)=O)CC[C@]4(C)C4=C3[C@@H]3C[C@@H]5O[C@@]6(CC[C@H](C)CO6)[C@@H](C)[C@@H]5[C@@]3(C)CC4)C3=C2CC[C@@]2(C)[C@@H]4[C@@H](C)[C@]5(CC[C@H](C)CO5)O[C@@H]4C[C@H]32)C1,20,·,·,·,·,40*
